# Measurements published in ChEMBL document CHEMBL4321819, “Simple Structural Modifications Converting a Bona fide MDM2 PROTAC Degrader into a Molecular Glue Molecule: A Cautionary Tale in the Design of PROTAC Degraders” (J Med Chem, 2019).
# Active and inactive are the calls of the source. The rule behind the calls is not given here.
# What was measured:
# [1] = Antiproliferative activity against human RS4:11/IRMI-2 cells harboring p53 hotspot mutation Y236H/R249G assessed as MDM2-independent cell growth inhibition after 4 days by WST-8 assay; type: functional, cell-based; settings: RS4-11, 96 h
# Method in brief: (§1)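 Leukemia cells seeded at 10000–20000 cells/well, breast cancer lines at 5000–10000 cells/well. Serially diluted compound added, then 4 days at 37 °C, 5% CO2. Growth read with WST-8 reagent after at least 1 h, absorbance at 450 nm. RS4;11, MOLM-13 and breast lines were grown in RPMI 1640; MV-4-11 and HL-60 in IMDM; all with 10% FBS. Mean ± SE, at least three independent experiments.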
# [2] = target: E3 ubiquitin-protein ligase Mdm2 (Homo sapiens, UniProt Q00987); test: Displacement of PMDM6-F fluorescent probe from human recombinant His-tagged MDM2 (1 to 118 residues) after 15 mins by fluorescence polarization assay
# Sequence of E3 ubiquitin-protein ligase Mdm2 (Q00987 whole entry, the tested form may be a part): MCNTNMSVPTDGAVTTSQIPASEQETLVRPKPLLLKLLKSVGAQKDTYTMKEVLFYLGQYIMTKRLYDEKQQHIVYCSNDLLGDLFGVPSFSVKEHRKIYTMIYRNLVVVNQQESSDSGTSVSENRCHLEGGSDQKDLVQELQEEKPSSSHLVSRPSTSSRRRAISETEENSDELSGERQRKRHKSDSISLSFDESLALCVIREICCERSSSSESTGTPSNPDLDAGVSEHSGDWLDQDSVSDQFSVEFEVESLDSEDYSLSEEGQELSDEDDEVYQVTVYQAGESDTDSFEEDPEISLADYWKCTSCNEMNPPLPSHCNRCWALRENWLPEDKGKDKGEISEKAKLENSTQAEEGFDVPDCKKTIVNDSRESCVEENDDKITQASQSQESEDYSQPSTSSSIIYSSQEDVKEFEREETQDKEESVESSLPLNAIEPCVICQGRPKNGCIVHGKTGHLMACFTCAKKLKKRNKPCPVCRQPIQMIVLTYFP
# Method in brief: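 Recombinant human His-tagged MDM2 (residues 1–118) with a FAM-labelled p53-based peptide as fluorescent probe; competitive fluorescence-polarization binding. Mean ± standard error from at least three independent experiments.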
# RS4-11 [3] = test: Antiproliferative activity against human RS4:11 cells expressing wild type p53 assessed as MDM2-independent cell growth inhibition after 4 days by WST-8 assay; type: functional, cell-based; settings: RS4-11, 96 h; method in brief: as §1
# MDA-MB-231 [4] = test: Antiproliferative activity against human MDA-MB-231 cells harboring mutant p53 assessed as cell growth inhibition without interaction with cereblon after 4 days by WST-8 assay; type: functional, cell-based; settings: MDA-MB-231, 96 h
# [5] = Antiproliferative activity against human RS4:11/IRMI-2 cells harboring p53 hotspot mutation Y236H/R249G assessed as cell growth inhibition without interaction with cereblon after 4 days by WST-8 assay; type: functional, cell-based; settings: RS4-11, 96 h; method in brief: as §1
# RS4-11 [6] = test: Antiproliferative activity against human RS4:11 cells expressing wild type p53 assessed as cell growth inhibition without interaction with cereblon after 4 days by WST-8 assay; type: functional, cell-based; settings: RS4-11, 96 h; method in brief: as §1
# MDA-MB-468 [7] = test: Antiproliferative activity against human MDA-MB-468 cells harboring mutant p53 assessed as cell growth inhibition without interaction with cereblon after 4 days by WST-8 assay; type: functional, cell-based; settings: MDA-MB-468, 96 h
# [8] = target: T1, Protein cereblon/Eukaryotic peptide chain release factor GTP-binding subunit ERF3A/DNA damage-binding protein 1/Cullin-4A (Homo sapiens) (UniProt Q96SW2+Q16531+Q13619+P15170); test: Protac activity at GSPT1/CUL4/DDB1/CRBN in human RS4:11/IRMI-2 cells harboring p53 hotspot mutation Y236H/R249G assessed as decrease in GSPT1 protein level after 2 hrs by Western blot analysis; type: cell-based
# T1 sequence (P15170 whole entry, looked up): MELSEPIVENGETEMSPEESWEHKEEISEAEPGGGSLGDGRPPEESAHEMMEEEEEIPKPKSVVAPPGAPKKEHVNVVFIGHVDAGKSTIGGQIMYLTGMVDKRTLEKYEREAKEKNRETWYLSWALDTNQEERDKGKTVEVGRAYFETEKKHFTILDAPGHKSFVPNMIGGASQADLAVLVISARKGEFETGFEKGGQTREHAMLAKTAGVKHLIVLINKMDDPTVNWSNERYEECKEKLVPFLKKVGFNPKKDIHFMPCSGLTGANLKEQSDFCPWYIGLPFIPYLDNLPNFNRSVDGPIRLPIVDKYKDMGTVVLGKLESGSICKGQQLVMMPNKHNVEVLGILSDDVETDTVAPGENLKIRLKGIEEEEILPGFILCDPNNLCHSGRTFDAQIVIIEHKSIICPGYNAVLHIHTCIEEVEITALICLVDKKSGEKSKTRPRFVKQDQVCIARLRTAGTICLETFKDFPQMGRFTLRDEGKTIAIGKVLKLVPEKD
# T1 sequence (Q13619 whole entry, looked up): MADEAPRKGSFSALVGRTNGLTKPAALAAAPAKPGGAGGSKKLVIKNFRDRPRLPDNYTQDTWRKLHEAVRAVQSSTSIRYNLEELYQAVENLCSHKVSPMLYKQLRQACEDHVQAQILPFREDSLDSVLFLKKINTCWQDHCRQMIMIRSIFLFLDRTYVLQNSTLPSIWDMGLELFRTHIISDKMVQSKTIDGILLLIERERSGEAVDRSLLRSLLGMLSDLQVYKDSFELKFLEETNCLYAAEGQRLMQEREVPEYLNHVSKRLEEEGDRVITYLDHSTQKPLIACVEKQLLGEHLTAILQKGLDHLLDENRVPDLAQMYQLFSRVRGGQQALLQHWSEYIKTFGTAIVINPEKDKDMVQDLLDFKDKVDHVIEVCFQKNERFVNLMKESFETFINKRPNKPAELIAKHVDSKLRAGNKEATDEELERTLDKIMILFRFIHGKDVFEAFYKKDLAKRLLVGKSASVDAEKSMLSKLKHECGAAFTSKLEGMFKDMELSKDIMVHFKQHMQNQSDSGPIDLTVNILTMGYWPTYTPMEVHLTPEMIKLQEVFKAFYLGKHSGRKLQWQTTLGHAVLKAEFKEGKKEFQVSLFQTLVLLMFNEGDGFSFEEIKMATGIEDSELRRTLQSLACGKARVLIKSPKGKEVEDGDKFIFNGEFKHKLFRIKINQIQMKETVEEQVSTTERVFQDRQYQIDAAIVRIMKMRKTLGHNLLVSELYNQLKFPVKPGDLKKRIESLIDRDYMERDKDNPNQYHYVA
# T1 sequence (Q16531 whole entry, looked up): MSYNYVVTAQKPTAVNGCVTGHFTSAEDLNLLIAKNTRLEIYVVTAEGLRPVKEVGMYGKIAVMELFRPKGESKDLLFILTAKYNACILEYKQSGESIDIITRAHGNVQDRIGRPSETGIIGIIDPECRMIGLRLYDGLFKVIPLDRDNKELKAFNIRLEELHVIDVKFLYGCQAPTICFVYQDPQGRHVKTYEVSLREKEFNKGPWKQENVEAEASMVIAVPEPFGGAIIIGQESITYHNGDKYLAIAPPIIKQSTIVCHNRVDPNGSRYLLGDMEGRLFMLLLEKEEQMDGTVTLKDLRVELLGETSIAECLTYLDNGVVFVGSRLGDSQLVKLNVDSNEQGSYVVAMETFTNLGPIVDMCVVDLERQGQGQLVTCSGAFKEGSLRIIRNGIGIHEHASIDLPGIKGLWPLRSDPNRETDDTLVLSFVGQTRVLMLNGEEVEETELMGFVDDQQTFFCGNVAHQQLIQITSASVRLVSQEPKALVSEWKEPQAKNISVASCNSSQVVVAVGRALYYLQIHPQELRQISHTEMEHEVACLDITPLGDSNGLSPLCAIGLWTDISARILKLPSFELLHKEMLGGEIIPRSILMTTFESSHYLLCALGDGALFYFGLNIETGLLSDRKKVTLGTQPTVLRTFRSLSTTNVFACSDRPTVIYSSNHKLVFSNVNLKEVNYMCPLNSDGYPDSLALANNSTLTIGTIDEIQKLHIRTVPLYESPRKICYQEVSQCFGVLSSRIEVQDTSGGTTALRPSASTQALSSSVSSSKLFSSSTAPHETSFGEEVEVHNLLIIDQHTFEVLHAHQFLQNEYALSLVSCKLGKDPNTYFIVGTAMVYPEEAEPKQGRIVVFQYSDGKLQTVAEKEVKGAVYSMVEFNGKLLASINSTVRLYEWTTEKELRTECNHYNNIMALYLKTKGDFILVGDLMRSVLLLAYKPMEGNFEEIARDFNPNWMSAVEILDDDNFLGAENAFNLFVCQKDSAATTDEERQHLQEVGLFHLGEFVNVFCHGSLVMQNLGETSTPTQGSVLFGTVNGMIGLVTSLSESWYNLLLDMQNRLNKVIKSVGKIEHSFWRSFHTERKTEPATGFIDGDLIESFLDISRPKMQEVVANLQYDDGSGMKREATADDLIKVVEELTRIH
# T1 sequence (Q96SW2 whole entry, looked up): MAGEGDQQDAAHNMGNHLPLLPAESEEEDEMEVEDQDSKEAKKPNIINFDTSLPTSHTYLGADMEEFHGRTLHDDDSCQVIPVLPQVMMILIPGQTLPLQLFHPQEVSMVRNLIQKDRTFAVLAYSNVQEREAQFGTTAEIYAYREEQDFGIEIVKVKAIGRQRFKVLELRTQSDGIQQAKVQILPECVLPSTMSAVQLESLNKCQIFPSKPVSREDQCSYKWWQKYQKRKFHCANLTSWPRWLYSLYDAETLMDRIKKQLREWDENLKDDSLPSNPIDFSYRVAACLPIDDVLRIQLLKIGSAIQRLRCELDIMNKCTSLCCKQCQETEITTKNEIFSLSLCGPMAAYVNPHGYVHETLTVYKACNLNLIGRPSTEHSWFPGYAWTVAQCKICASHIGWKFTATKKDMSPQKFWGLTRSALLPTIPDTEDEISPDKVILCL
# Method in brief: (§2)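 RS4;11 (wild-type p53) or RS4;11/IRMI-2 (MDM2 inhibitor-resistant derivative, mutant p53) cells kept in RPMI 1640 with 10% FBS at 37 °C, 5% CO₂. 2×10^6 cells/well treated at the indicated concentrations and times, then lysed in ice-cold lysis buffer with protease inhibitor. GSPT1 detected by Western blot with a specific antibody.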
# [9] = target: Eukaryotic peptide chain release factor GTP-binding subunit ERF3A (Homo sapiens, UniProt P15170); test: Induction of GSPT1 degradation in human RS4:11 cells measured after 24 hrs by Western blot analysis; type: cell-based
# Sequence of Eukaryotic peptide chain release factor GTP-binding subunit ERF3A (P15170 whole entry): as the sequence (P15170 whole entry, looked up) above
# RS4-11 [10] = test: Antiproliferative activity against human RS4:11 cells expressing wild type p53 assessed as cell growth inhibition after 4 days by WST-8 assay; type: functional, cell-based; settings: RS4-11, 96 h; method in brief: as §1
# [11] = Antiproliferative activity against human RS4:11/IRMI-2 cells harboring p53 hotspot mutation Y236H/R249G assessed as cell growth inhibition after 4 days by WST-8 assay; type: functional, cell-based; settings: RS4-11, 96 h; method in brief: as §1
# [12] = target: T1, Protein cereblon/Eukaryotic peptide chain release factor GTP-binding subunit ERF3A/DNA damage-binding protein 1/Cullin-4A (Homo sapiens); test: Protac activity at GSPT1/CUL4/DDB1/CRBN in human RS4:11 cells expressing wild type p53 assessed as decrease in GSPT1 protein level after 2 hrs by Western blot analysis; type: cell-based; method in brief: as §2
# MDA-MB-231 [13] = test: Antiproliferative activity against human MDA-MB-231 cells transfected with CRBN siRNA LQ-021086-11-0002 assessed as cell growth inhibition after 4 days by WST-8 assay; type: functional, cell-based; settings: MDA-MB-231, 96 h
# Method in brief: (§3)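 MDA-MB-231 or MDA-MB-468 cells transfected for 2 days using Lipofectamine RNAiMAX with MDM2 siRNA, one of two CRBN siRNAs, or non-targeting control siRNA. Compound then added and growth read by WST-8 at 450 nm.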
# MDA-MB-231 [14] = test: Antiproliferative activity against human MDA-MB-231 cells transfected with CRBN siRNA LQ-021086-10-0002 assessed as cell growth inhibition after 4 days by WST-8 assay; type: functional, cell-based; settings: MDA-MB-231, 72 h, in the assay text read “after 3 days” for “after 4 days”; method in brief: as §3
# MDA-MB-468 [15] = test: Antiproliferative activity against human MDA-MB-468 cells transfected with CRBN siRNA LQ-021086-11-0002 assessed as cell growth inhibition after 4 days by WST-8 assay; type: functional, cell-based; settings: MDA-MB-468, 96 h; method in brief: as §3
# MDA-MB-231 [16] = test: Antiproliferative activity against human MDA-MB-231 cells assessed as cell growth inhibition after 4 days in presence of control siRNA for 3 days followed by compound treatment by WST-8 assay; type: functional, cell-based
# MDA-MB-468 [17] = test: Antiproliferative activity against human MDA-MB-468 cells assessed as cell growth inhibition after 4 days in presence of control siRNA for 3 days followed by compound treatment by WST-8 assay; type: functional, cell-based
# MDA-MB-468 [18] = test: Antiproliferative activity against human MDA-MB-468 cells transfected with CRBN siRNA LQ-021086-10-0002 assessed as cell growth inhibition after 4 days by WST-8 assay; type: functional, cell-based; settings: MDA-MB-468, 96 h; method in brief: as §3
# [19] = target: T1, Protein cereblon/Eukaryotic peptide chain release factor GTP-binding subunit ERF3A/DNA damage-binding protein 1/Cullin-4A (Homo sapiens); test: Protac activity at GSPT1/CUL4/DDB1/CRBN in human RS4:11/IRMI-2 cells harboring p53 hotspot mutation Y236H/R249G assessed as decrease in GSPT1 protein level at 1 to 3 uM after 24 hrs by Western blot analysis; type: cell-based; method in brief: as §2
# [20] = target: T1, Protein cereblon/Eukaryotic peptide chain release factor GTP-binding subunit ERF3A/DNA damage-binding protein 1/Cullin-4A (Homo sapiens); test: Protac activity at GSPT1/CUL4/DDB1/CRBN in human RS4:11 cells expressing wild type p53 assessed as decrease in GSPT1 protein level at 1 to 3 uM after 24 hrs by Western blot analysis; type: cell-based; method in brief: as §2
Compound,IC50 [2],Activity [8],DC50 [9],IC50 (RS4-11 [10]),IC50 [11],Activity [12],further results
O=C1CCC(N2Cc3c(CCCCCNC(=O)[C@@H]4NC5(CCCCC5)[C@@]5(C(=O)Nc6ccccc65)[C@H]4c4ccccc4)cccc3C2=O)C(=O)N1 (some centres undefined),> 20000 nM,–,–,–,–,–,IC50 [1]: 60.9 nM; IC50 (RS4-11 [3]): 48.6 nM
CN1C(=O)CCC(N2Cc3c(CCCCCNC(=O)[C@@H]4NC5(CCCCC5)[C@@]5(C(=O)Nc6cc(Cl)ccc65)[C@H]4c4cccc(Cl)c4F)cccc3C2=O)C1=O (some centres undefined),–,–,–,–,–,–,IC50 (MDA-MB-231 [4]): > 10000 nM; IC50 [5]: 6850 nM; IC50 (RS4-11 [6]): 2490 nM; IC50 (MDA-MB-468 [7]): > 10000 nM
O=C1CCC(N2Cc3c(CCCCNC(=O)[C@@H]4NC5(CCCCC5)[C@@]5(C(=O)Nc6cc(Cl)ccc65)[C@H]4c4cccc(Cl)c4F)cccc3C2=O)C(=O)N1 (some centres undefined),–,Active,1.1 nM,2.5 nM,2.6 nM,Active,–
O=C(O)c1ccc(NC(=O)[C@@H]2NC3(CCCCC3)[C@@]3(C(=O)Nc4cc(Cl)ccc43)[C@H]2c2cccc(Cl)c2F)cc1,9.5 nM,–,–,–,–,–,IC50 (MDA-MB-231 [13]): > 3000 nM; IC50 (MDA-MB-231 [14]): > 3000 nM; IC50 (MDA-MB-468 [15]): > 3000 nM; IC50 (MDA-MB-231 [16]): > 3000 nM; IC50 (MDA-MB-468 [17]): > 3000 nM; IC50 (MDA-MB-468 [18]): > 3000 nM
O=C1CCC(N2Cc3c(CCCOCCOCCNC(=O)[C@@H]4NC5(CCCCC5)[C@@]5(C(=O)Nc6cc(Cl)ccc65)[C@H]4c4cccc(Cl)c4F)cccc3C2=O)C(=O)N1 (some centres undefined),–,Active,1.2 nM,4.9 nM,4.9 nM,Active,–
O=C1CCC(N2Cc3c(CCCNC(=O)[C@@H]4NC5(CCCCC5)[C@@]5(C(=O)Nc6cc(Cl)ccc65)[C@H]4c4cccc(Cl)c4F)cccc3C2=O)C(=O)N1 (some centres undefined),–,–,120 nM,130 nM,180 nM,–,Activity [19]: Active; Activity [20]: Active
